Laboratory results reported in ChEMBL document CHEMBL3352788, “Characterization of selective exosite-binding inhibitors of matrix metalloproteinase 13 that prevent articular cartilage degradation in vitro” (J Med Chem, 2014).
Values belong to the compound of their own block, whether it stands above or below them.

Assays:
Liver = assay: Half life in mouse liver microsomes by LC-MS/MS analysis; type: ADME
Summary of the method: (§1)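 Compound at 1 μM with 1 mg/mL liver microsomes in 100 mM potassium phosphate pH 7.4 at 37 °C with shaking. Reaction started with 1 mM NADPH (final). Aliquots were taken at 0, 5, 10, 20, 40 and 60 min and quenched in acetonitrile. Parallel incubations without NADPH were run.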

Liver microsome [1] = assay: Half life in human liver microsomes by LC-MS/MS analysis; type: ADME; summary of the method: as §1
Liver microsome [2] = assay: Half life in rat liver microsomes by LC-MS/MS analysis; type: ADME; summary of the method: as §1
Cytochrome P450 2C8 = biological target: T1, Cytochrome P450 2C8 (Homo sapiens, UniProt P10632); assay: Inhibition of CYP2C8 (unknown origin) using amodiaquine substrate; type: ADME
T1 sequence (P10632 whole entry): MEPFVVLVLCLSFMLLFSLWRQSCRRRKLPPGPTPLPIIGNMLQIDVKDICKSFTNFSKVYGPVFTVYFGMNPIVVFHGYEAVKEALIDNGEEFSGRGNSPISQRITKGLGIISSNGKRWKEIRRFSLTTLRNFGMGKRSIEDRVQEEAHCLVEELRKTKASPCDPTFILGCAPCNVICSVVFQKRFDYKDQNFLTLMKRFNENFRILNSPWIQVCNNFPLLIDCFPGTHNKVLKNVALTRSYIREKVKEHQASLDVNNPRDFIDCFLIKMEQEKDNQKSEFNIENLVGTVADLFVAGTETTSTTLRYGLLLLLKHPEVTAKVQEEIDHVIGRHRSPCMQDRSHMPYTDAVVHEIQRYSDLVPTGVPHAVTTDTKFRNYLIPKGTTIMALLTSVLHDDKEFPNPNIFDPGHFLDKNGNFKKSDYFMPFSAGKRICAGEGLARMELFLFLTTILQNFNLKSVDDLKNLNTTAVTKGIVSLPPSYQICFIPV
Summary of the method: (§2)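 Human liver microsomes with probe substrate and an NADPH-regenerating system in 0.1 M potassium phosphate pH 7.4 at 37 °C, run in duplicate. Inhibitor at 0–20 μM (0–2.5 μM for one compound), eight concentrations. Reactions were stopped with acetonitrile/formic acid containing isotope-labelled internal standard, and metabolite area ratios were compared with and without inhibitor. IC50 was taken by linear interpolation between bracketing concentrations.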

Cytochrome P450 3A4 [3] = biological target: T2, Cytochrome P450 3A4 (Homo sapiens, UniProt P08684); assay: Inhibition of CYP3A4 (unknown origin) using testosterone substrate; type: ADME
Summary of the method: (§3)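 Reactions stopped with acetonitrile/0.1% formic acid plus labelled internal standard. Metabolite measured by LC-MS area ratio. IC50 by linear interpolation.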

Collagenase 3 [4] = biological target: T3, Collagenase 3 (Homo sapiens, UniProt P45452); assay: Non-competitive inhibition of full-length recombinant human MMP-13 assessed as fTHP-15 substrate hydrolysis
Cytochrome P450 2B6 = biological target: T4, Cytochrome P450 2B6 (Homo sapiens, UniProt P20813); assay: Inhibition of CYP2B6 (unknown origin) using bupropion substrate; type: ADME; summary of the method: as §2
T4 sequence (P20813 whole entry): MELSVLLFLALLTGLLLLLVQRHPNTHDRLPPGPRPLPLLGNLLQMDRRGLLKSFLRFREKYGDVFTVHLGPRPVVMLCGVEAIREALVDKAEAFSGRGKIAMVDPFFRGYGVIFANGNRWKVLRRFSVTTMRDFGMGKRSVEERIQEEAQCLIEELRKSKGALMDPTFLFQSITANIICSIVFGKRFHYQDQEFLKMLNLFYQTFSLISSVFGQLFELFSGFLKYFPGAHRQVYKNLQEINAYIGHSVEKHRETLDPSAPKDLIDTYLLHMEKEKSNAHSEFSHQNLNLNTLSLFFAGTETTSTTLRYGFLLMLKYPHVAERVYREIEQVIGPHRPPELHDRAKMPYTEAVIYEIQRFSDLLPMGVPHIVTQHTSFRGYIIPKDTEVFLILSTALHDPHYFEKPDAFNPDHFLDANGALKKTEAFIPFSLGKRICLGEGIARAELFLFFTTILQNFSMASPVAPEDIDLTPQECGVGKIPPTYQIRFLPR

Cytochrome P450 2C9 = Cytochrome P450 2C9 (Homo sapiens, UniProt P11712); assay: Inhibition of CYP2C9 (unknown origin) using diclofenac substrate; type: ADME; summary of the method: as §2
Cytochrome P450 2C19 = Cytochrome P450 2C19 (Homo sapiens, UniProt P33261); assay: Inhibition of CYP2C19 (unknown origin) using (S)-mephentoin substrate; type: ADME; summary of the method: as §2
Cytochrome P450 2D6 = Cytochrome P450 2D6 (Homo sapiens, UniProt P10635); assay: Inhibition of CYP2D6 (unknown origin) using dextromethophan substrate; type: ADME; summary of the method: as §2
Collagenase 3 [5] = biological target: T3, Collagenase 3; assay: Inhibition of full-length recombinant human MMP-13 assessed as bovine type-2 collagen hydrolysis after 22 hrs by fluorescence assay
Cytochrome P450 3A4 [6] = biological target: T2, Cytochrome P450 3A4; assay: Inhibition of CYP3A4 (unknown origin) using midazolam substrate; type: ADME; summary of the method: as §3
Cytochrome P450 1A2 = biological target: T5, Cytochrome P450 1A2 (Homo sapiens, UniProt P05177); assay: Inhibition of CYP1A2 (unknown origin) using tacrin substrate; type: ADME; summary of the method: as §2
T5 sequence (P05177 whole entry): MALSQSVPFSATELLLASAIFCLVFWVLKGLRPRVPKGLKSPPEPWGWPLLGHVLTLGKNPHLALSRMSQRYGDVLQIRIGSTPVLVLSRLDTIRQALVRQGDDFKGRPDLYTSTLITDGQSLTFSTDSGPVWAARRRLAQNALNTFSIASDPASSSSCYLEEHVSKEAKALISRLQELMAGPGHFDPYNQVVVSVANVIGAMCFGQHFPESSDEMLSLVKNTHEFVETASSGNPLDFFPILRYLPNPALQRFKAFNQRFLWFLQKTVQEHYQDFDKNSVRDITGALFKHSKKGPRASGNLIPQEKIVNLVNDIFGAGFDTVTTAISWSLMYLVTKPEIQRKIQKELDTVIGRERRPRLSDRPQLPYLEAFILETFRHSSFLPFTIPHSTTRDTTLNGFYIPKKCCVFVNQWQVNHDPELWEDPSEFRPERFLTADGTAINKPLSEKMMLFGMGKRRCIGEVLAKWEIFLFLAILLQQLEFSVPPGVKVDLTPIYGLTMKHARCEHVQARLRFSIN

Collagenase 3 [7] = biological target: T3, Collagenase 3; conditions: 50 uM
Collagenase 3 [8] = biological target: T3, Collagenase 3; assay: Competitive inhibition of full-length recombinant human MMP-13 assessed as fTHP-15 substrate hydrolysis by Lineweaver-Burke plot analysis
Summary of the method: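 Pro-MMP-13 activated with 1 mM APMA for 2 h at 37 °C. Enzyme at 4 nM was incubated with fTHP-15 at 2–25 μM and varying inhibitor in Tris pH 7.5/NaCl/CaCl2/Brij-35 buffer at room temperature. Fluorescence was read at ex 324/em 393 nm, and rates were taken from the linear portion. Mechanism was assigned by a mixed-model nonlinear fit (α parameter) and confirmed by Lineweaver–Burke plots.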

T2 sequence (P08684 whole entry): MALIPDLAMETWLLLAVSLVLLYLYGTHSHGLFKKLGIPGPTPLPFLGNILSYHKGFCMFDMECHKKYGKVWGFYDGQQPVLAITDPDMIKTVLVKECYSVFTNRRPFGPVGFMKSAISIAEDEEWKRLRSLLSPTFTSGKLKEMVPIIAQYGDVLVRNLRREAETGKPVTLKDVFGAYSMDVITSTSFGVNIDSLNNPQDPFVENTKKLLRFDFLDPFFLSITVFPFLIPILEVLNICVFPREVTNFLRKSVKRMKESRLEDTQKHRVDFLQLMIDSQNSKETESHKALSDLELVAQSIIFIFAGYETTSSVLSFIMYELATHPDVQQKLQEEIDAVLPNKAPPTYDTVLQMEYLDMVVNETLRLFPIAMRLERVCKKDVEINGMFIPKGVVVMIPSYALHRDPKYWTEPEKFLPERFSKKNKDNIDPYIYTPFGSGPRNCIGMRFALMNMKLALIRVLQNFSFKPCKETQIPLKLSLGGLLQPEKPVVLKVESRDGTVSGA
Chain of Cytochrome P450 2C9 (P11712 whole entry): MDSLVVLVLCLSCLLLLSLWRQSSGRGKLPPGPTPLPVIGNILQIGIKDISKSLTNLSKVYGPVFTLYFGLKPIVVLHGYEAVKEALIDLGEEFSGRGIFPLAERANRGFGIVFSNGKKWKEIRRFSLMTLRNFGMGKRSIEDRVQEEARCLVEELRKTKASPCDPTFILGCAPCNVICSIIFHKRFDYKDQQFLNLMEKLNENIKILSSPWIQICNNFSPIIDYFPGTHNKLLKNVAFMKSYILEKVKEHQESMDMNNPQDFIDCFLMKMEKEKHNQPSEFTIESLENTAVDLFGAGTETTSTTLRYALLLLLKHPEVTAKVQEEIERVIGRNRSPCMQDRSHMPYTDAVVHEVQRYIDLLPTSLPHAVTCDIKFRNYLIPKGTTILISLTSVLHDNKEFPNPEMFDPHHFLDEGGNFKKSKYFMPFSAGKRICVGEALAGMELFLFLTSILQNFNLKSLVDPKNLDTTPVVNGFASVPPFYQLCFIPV
Chain of Cytochrome P450 2C19 (P33261 whole entry): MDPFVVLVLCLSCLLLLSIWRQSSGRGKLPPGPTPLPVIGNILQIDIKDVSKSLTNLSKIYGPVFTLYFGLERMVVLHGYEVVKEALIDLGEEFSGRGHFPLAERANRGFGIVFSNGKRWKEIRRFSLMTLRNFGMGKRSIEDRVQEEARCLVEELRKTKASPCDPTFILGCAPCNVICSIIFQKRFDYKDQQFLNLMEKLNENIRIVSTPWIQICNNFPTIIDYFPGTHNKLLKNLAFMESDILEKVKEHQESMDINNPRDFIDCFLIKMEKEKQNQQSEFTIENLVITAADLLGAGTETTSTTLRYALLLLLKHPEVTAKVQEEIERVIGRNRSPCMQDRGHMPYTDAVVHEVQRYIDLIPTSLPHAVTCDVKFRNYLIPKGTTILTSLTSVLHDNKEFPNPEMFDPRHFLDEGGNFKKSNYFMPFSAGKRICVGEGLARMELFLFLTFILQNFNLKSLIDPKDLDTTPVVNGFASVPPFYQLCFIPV
Chain of Cytochrome P450 2D6 (P10635 whole entry): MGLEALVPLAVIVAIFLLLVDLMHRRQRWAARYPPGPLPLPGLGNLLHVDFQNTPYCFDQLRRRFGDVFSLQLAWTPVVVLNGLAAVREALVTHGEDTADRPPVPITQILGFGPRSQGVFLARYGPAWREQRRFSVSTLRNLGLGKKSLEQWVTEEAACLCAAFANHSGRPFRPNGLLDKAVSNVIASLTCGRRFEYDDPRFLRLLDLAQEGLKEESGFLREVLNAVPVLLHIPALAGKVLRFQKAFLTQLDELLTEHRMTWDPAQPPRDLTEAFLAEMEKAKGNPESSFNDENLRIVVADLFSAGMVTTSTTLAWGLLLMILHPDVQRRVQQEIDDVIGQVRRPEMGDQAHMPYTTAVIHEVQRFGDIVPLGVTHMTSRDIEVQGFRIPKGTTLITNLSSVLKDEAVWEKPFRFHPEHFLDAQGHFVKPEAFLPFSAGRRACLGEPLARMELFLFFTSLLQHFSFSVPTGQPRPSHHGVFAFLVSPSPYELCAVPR

t1/2 (Liver): 12.3 min | t1/2 (Liver microsome [1]): 44.1 min | t1/2 (Liver microsome [2]): 26.5 min
SMILES: CCN(CC)CCNC(=O)c1c(C)[nH]c(/C=C2\C(=O)Nc3ccc(F)cc32)c1C [SUNITINIB]

SMILES: Cc1ccc(CSc2nc3c(c(=O)[nH]2)CCC3)cc1
IC50 (Cytochrome P450 2C8): > 20 µM | IC50 (Cytochrome P450 3A4 [3]): > 20 µM | IC50 (Collagenase 3 [4]): 2.4 µM | IC50 (Cytochrome P450 2B6): > 20 µM | IC50 (Cytochrome P450 2C9): 8.8 µM | IC50 (Cytochrome P450 2C19): 7.9 µM | IC50 (Cytochrome P450 2D6): > 20 µM | IC50 (Collagenase 3 [5]): 0.4 µM | IC50 (Cytochrome P450 3A4 [6]): > 20 µM | t1/2 (Liver microsome [1]): 7.3 min | IC50 (Cytochrome P450 1A2): 3.7 µM

inhibition (Collagenase 3 [7]): 70%
SMILES: O=C(O)CN(CCN(CC(=O)O)CC(=O)O)CC(=O)O

Kb (Collagenase 3 [8]): 1200 µM
SMILES: CC(=O)NO
